# Experiments:
# [1] = molecular target: Cyclin-dependent kinase 8/19 (Homo sapiens) (UniProt P49336+Q9BWU1); assay: Inhibition of CDK8/11 K2 labeling site in human Huh-7 cells at 1 uM by KiNativ Profiling analysis relative to control; type: cell-based
# [2] = molecular target: T1, PAN2-PAN3 deadenylation complex subunit PAN3 (Homo sapiens) (UniProt Q58A45); assay: Inhibition of PAN3 ATP labeling site in human A-375 cells at 0.05 uM by KiNativ Profiling analysis relative to control; type: cell-based
# T1 sequence (whole entry): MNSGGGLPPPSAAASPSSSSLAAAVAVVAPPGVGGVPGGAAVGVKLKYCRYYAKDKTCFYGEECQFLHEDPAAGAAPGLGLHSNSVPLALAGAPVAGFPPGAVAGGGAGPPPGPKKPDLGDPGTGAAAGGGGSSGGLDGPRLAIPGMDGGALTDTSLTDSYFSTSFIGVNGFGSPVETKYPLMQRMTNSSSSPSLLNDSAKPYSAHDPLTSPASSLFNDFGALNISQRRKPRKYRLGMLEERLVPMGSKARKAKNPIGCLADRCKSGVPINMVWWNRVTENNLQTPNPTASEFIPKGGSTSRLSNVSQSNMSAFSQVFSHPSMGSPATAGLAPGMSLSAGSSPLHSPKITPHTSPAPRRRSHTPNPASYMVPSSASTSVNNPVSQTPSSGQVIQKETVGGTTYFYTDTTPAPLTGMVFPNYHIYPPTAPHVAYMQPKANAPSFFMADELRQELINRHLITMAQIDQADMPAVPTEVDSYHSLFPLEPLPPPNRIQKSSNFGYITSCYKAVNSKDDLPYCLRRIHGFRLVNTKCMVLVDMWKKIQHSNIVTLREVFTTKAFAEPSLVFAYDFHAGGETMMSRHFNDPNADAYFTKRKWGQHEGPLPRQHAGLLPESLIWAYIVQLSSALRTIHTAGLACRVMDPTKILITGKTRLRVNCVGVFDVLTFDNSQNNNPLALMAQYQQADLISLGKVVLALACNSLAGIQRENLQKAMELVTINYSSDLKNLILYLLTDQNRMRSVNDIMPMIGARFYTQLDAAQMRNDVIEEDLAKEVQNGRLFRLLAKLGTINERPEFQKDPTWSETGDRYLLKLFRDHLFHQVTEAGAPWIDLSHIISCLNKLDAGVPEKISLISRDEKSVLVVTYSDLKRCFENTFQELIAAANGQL
# [3] = molecular target: Focal adhesion kinase 1 (Homo sapiens) (UniProt Q05397); assay: Inhibition of FAK (unknown origin) at 1 uM by Ambit Kinomescan binding assay relative to control
# Summary of the method: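 In vitro ATP-site competition binding assay against a panel of over 420 kinases (KinomeScan), with compound tested at 10 or 1 μM.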
# [4] = test system: Proto-oncogene tyrosine-protein kinase receptor Ret (Homo sapiens), P07949 [V804M]; assay: Inhibition of RET V804M mutant (unknown origin) at 1 uM by Ambit Kinomescan binding assay relative to control; values are per cent of control
# [5] = molecular target: T2, EKC/KEOPS complex subunit TP53RK (Homo sapiens) (UniProt Q96S44); assay: Inhibition of PRPK ATP Loop labeling site in human Huh-7 cells at 1 uM by KiNativ Profiling analysis relative to control; type: cell-based
# T2 sequence (whole entry): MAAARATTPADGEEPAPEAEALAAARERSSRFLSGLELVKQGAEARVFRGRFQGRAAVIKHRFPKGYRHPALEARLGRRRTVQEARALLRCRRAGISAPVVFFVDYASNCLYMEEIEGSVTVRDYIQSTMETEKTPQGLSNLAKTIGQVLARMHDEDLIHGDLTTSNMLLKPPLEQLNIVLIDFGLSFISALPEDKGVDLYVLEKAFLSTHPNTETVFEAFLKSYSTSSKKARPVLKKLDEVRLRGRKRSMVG
# [6] = molecular target: T3, Dual specificity mitogen-activated protein kinase kinase 3 (Homo sapiens) (UniProt P46734); assay: Inhibition of MAP2K3 ACT labeling site in human Huh-7 cell lysate at 1 uM by KiNativ Profiling analysis relative to control; type: subcellular
# T3 sequence (whole entry): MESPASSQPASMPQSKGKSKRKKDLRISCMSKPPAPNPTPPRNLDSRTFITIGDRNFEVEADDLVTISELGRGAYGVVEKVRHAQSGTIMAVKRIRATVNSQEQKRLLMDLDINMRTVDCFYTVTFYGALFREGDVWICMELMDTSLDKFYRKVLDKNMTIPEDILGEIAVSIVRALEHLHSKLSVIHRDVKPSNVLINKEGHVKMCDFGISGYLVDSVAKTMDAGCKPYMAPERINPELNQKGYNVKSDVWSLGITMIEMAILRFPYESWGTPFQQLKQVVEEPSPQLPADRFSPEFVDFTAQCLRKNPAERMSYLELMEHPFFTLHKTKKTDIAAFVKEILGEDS
# [7] = molecular target: 5'-AMP-activated protein kinase catalytic subunit alpha-1 (Homo sapiens) (UniProt Q13131); assay: Inhibition of AMPKa1 ATP labeling site in human Huh-7 cell lysate at 1 uM by KiNativ Profiling analysis relative to control; type: subcellular
# [8] = molecular target: T4, Dual specificity mitogen-activated protein kinase kinase 7 (Homo sapiens) (UniProt O14733); assay: Inhibition of MAP2K7 Lys2 labeling site in human Huh-7 cell lysate at 1 uM by KiNativ Profiling analysis relative to control; type: subcellular
# T4 sequence (whole entry): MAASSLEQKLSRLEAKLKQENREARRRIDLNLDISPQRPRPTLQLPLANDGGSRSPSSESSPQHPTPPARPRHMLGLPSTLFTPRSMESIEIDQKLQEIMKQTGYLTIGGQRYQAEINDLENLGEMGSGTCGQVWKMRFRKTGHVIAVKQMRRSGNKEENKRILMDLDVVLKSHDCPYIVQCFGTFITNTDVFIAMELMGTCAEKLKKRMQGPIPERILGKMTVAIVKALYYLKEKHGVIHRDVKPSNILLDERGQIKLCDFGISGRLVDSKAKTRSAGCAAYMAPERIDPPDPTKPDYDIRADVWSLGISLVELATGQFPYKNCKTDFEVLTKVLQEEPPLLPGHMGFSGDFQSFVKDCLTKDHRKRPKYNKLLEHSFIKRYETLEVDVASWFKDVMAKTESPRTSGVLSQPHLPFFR
# Sequence of 5'-AMP-activated protein kinase catalytic subunit alpha-1 (Homo sapiens) (Q13131 whole entry, looked up): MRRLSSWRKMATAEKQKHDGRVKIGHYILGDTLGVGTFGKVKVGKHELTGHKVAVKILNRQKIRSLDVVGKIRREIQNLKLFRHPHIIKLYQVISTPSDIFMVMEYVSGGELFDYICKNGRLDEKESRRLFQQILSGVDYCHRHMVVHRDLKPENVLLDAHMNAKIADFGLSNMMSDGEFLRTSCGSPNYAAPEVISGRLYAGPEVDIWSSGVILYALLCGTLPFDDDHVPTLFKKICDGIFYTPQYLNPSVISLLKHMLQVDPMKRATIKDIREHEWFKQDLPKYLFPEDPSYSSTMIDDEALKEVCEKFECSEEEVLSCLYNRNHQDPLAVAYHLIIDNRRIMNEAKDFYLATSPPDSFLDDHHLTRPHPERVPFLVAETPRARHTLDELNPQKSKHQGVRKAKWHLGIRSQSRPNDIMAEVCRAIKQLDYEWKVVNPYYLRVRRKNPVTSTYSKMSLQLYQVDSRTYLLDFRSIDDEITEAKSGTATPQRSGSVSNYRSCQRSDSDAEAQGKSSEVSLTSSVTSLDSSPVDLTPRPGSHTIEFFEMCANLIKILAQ
# Sequence of Proto-oncogene tyrosine-protein kinase receptor Ret (Homo sapiens), P07949 [V804M] (P07949 whole entry V804M): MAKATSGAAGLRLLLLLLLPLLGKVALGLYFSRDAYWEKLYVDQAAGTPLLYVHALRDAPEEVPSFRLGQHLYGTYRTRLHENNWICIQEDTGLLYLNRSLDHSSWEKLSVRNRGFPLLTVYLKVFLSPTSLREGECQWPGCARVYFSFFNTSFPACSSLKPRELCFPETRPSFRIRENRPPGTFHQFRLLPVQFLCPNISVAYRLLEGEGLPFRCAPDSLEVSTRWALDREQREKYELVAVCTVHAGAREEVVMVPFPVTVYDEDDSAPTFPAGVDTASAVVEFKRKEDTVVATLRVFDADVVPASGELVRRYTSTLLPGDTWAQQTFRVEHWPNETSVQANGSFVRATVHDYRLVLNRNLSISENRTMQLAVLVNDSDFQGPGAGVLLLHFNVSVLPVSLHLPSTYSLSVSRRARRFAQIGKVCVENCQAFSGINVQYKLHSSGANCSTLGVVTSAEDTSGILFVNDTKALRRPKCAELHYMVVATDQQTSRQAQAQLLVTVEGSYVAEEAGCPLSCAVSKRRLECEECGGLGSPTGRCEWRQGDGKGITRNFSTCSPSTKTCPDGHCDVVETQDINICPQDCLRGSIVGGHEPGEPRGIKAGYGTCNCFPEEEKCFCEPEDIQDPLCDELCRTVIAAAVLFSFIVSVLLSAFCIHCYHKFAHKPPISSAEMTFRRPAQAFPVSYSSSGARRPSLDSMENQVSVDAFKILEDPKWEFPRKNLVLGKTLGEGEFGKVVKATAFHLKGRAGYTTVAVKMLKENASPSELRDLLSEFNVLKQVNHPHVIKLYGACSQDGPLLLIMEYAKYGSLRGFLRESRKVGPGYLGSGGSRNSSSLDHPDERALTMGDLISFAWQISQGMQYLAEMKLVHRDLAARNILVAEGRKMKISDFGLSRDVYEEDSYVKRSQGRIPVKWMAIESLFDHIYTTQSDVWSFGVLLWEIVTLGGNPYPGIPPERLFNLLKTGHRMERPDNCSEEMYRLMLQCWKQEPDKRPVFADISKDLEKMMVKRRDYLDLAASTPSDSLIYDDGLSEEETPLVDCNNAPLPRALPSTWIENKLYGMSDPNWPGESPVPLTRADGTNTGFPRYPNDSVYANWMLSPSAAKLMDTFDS
# Sequence of Focal adhesion kinase 1 (Homo sapiens) (Q05397 2-1052 limits assumed): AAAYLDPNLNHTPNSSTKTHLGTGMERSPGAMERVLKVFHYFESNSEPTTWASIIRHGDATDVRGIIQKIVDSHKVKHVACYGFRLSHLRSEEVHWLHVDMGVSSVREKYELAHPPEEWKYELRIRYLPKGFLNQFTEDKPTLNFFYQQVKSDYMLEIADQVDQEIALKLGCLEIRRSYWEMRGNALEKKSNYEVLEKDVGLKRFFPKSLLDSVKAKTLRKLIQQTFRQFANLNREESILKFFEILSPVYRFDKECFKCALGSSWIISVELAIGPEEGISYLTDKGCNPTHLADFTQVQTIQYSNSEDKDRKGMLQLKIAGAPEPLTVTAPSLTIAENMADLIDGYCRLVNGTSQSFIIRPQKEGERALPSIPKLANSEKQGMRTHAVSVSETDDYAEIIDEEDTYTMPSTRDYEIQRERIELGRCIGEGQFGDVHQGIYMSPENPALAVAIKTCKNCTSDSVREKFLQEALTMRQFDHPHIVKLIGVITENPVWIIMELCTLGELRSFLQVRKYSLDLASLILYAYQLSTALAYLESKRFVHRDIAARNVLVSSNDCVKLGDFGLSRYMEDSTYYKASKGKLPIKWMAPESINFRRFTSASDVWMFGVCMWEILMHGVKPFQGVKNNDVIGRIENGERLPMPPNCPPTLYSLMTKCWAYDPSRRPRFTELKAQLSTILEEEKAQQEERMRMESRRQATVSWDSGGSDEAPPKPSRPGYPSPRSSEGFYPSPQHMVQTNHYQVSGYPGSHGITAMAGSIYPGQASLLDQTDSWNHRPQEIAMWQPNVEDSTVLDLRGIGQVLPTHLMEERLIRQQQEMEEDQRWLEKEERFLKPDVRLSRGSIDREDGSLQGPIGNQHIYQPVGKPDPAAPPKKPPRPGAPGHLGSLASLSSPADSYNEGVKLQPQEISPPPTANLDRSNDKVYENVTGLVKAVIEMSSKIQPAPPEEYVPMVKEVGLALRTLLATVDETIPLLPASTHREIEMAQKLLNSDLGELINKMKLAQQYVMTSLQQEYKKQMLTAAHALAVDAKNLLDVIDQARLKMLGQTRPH
# Sequence of Cyclin-dependent kinase 8/19 (Homo sapiens) (P49336 whole entry, looked up): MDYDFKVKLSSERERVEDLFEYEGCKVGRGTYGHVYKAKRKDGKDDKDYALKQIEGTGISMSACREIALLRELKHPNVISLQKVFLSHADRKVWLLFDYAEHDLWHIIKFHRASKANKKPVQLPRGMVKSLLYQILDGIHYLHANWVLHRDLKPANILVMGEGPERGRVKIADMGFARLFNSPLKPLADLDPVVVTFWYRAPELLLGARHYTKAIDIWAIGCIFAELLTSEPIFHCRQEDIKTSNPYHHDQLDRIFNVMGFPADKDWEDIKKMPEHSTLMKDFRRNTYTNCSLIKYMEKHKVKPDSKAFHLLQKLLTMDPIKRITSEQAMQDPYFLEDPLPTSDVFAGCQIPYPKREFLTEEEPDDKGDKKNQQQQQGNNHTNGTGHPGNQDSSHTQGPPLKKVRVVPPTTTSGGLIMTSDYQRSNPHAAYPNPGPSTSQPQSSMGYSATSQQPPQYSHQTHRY
# Sequence of Cyclin-dependent kinase 8/19 (Homo sapiens) (Q9BWU1 whole entry, looked up): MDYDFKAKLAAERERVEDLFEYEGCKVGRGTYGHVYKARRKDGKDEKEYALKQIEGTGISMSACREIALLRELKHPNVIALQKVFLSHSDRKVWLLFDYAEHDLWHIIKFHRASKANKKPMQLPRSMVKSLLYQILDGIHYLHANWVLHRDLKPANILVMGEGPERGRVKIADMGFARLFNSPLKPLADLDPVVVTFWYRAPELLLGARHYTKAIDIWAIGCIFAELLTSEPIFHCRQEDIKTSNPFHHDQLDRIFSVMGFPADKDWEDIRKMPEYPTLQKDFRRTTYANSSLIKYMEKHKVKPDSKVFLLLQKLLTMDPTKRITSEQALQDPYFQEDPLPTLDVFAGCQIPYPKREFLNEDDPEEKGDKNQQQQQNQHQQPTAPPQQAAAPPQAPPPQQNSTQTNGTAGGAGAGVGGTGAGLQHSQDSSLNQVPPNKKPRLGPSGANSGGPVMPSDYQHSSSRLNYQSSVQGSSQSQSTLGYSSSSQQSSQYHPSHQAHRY
smiles,measurement,setting,value
CCN1CCN(Cc2ccc(NC(=O)c3ccc(C)c(Oc4ccnc5[nH]ccc45)c3)cc2C(F)(F)F)CC1,inhibition,[1],-4.7%
same,inhibition,[2],7%
CCN1CCN(Cc2ccc(NC(=O)c3ccc(C)c(/C=C/c4cnc5[nH]ccc5c4OC)c3)cc2C(F)(F)F)CC1,inhibition,[3],84%
same,percent of control,[4],0.8%
CNc1cc(Oc2cc(C(=O)Nc3cc(N4CCN(C)CC4)cc(C(F)(F)F)c3)ccc2C)ncn1,inhibition,[5],22.9%
same,inhibition,[6],0.6%
same,inhibition,[7],11.2%
same,inhibition,[8],2.7%
